Source: PubChem (Sanford-Burnham Center for Chemical Genomics)
Apaf-1 inh: inhibitors of human Apaf-1 apoptosome, primary screen, biochemical, DEVD-Rh110 fluorescence, uHTS. Apoptotic protease-activating factor 1 (Homo sapiens), O14727. reconstituted apoptosome caspase-3 activity. inhibition, % at 20 µM. 0.71% of 330,000 active. AID 489030, 2010; active means inhibition of at least 40% at 20 µM;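 further: plate controls were DMSO wells for no effect and DEVD-CHO caspase inhibitor wells for full effect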
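System: reconstituted apoptosome with Apaf-1, cytochrome c, caspase-9, procaspase-3, dATP; Signal: Rh110 fluorescence intensity; Schedule: 30 min compound preincubation, 50 min activation, room temperature; Reagent: cytochrome c trigger plus (Z-DEVD)2-Rh110 caspase-3 substrate.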
SENP8 block-1: SENP8 protease inhibitors, primary screen, biochemical, luminescence; Sentrin-specific protease 8 (Homo sapiens), Q96LD8; AID 2540, 2010; 1.2% of 330,000 active; inhibition, % at 10 µM; purified SENP8, Z-RLRGG-aminoluciferin cleavage; in the data active means inhibition above about 50%
Target sequence (Q96LD8 whole entry, looked up): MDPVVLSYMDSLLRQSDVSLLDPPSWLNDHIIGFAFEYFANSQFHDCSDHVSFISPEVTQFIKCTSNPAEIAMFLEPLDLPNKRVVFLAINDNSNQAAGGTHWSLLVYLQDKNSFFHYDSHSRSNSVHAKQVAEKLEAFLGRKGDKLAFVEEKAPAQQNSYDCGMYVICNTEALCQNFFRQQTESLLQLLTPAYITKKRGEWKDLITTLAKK
UBC13 inh: UBC13 polyubiquitin chain formation inhibitors, primary screen, biochemical, TR-FRET, uHTS; Ubiquitin-conjugating enzyme E2 N (Homo sapiens), P61088; inhibition, % at 20 µM; 0.47% of 330,000 active; AID 485273, 2010; in the data active means inhibition above about 45%, passing the limit was not always enough; inconclusive means no clear call, values can overlap the other calls
Target sequence (P61088 whole entry, looked up): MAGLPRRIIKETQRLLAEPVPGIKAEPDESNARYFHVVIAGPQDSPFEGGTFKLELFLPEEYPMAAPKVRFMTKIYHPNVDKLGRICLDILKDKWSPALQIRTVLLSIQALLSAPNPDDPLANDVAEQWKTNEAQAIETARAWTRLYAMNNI
SENP6 block: SENP6 protease inhibitors, primary screen, biochemical, luminescence, uHTS; Sentrin-specific protease 6 (Homo sapiens), Q9GZR1; Recombinant SENP6 catalytic domain, aminoluciferin luminescence; inhibition, % at 10 µM; 1.8% of 330,000 active; AID 2599, 2010;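 active means inhibition above about 50% at the single tested dose, limit read from the data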;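 further: plate controls were DMSO wells with enzyme for no effect and DMSO wells lacking enzyme for full effect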
SENP8 block-2: human SENP8 protease inhibitors, primary screen, biochemical, fluorescence, Nedd8 protein substrate, uHTS; inhibition, % at 20 µM; 0.64% of 360,000 active; recombinant SENP8; in the data active means inhibition mostly above about 40%, no sharp cut-off; inactive means mostly below about 27%
SENP7 block: SENP7 protease inhibitors, primary screen, biochemical, luminescence, uHTS; 1.5% of 330,000 active; Sentrin-specific protease 7 (Homo sapiens), Q9BQF6; inhibition, % at 5 µM; AID 434973, 2010; recombinant SENP7, Z-RLRGG-aminoluciferin luminescence, 40 min;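 active means inhibition above about 50% at the single test dose, limit read from the data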;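 further: plate controls were DMSO with enzyme for no effect and no enzyme buffer wells for full effect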
Casp3 counter: CASP3 inhibitor validation, counterassay for project on UBE2N polyubiquitination blockers, biochemical, one dose | shares compounds with UBC13 inh | 4% of 1,400 active | Recombinant caspase-3, Caspase-Glo 3/7 luminescence, 60 min | inhibition, % at 20 µM | AID 488856, 2010;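 active means mean inhibition across replicates above about 26%, limit read from the data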;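 further: plate controls were DMSO with caspase-3 for no effect and DMSO wells lacking enzyme for full effect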
Target sequence (P42574 whole entry, looked up): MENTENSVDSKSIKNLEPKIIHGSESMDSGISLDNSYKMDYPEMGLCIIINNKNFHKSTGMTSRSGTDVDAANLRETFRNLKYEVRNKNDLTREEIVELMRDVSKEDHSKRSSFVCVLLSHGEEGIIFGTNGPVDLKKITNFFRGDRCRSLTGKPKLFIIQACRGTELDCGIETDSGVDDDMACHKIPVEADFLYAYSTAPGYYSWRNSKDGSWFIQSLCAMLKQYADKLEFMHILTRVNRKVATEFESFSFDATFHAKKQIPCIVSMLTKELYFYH
UBC13 conf: UBC13 polyubiquitination inhibitors, single-point retest, confirmation, biochemical, TR-FRET, single concentration; shares compounds with UBC13 inh; inhibition, % at 10 µM; 68% of 1,400 active; in the data active means inhibition above about 45%; inconclusive means no clear call, values can overlap the other calls
Starred values were filed as active, the others as inactive; i = inactive; ? = inconclusive; . = no result given. This is a sample that favours compounds with a hit; in the whole collection about 3.1% have one here.

SMILES | Apaf-1 inh | SENP8 block-1 | UBC13 inh | SENP6 block | SENP8 block-2 | SENP7 block | Casp3 counter | UBC13 conf
C#CCOCCOCCOCCNc1nc(N2CCN(C(=O)[C@H](CCCCN)n3cc(CN)nn3)CC2)nc(N2CCN(C(=O)[C@H](CCCN=C(N)N)n3cc(C(N)[C@H](C)CC)nn3)CC2)n1 (stereo partly drawn) | 34.7 | -3.5 | 92.2* | -24.7 | 22.0 | -8.5 | 2.3 | 102.8*
N#CC(CC(=O)OCc1ccccc1)NC(=O)OCc1ccccc1 (stereo not drawn) | . | . | . | . | 22.5 | . | . | .
NS(=O)(=O)c1ccc(CCNC(=O)c2cc(-c3ccco3)nc3ccccc23)cc1 | -20.5 | -3.5 | 51.1* | 1.0 | i | 3.9 | 3.3 | 33.8
C#CCOCCOCCOCCNc1nc(N2CCN(C(=O)[C@H]([C@@H](C)CC)n3cc([C@@H](N)Cc4ccc(O)cc4)nn3)CC2)nc(N2CCN(C(=O)[C@H](CCCCN)n3cc([C@@H](N)C(C)CC)nn3)CC2)n1 (stereo partly drawn) | 22.2 | 0.0 | 66.8* | -4.8 | 29.6 | -3.7 | -4.4 | 50.5*
O=C(CSc1ccccn1)Nc1ccc2c(c1)OCO2 | -5.7 | -9.8 | -4.9 | -11.7 | 6.7 | -8.2 | . | .
C#CCOCCOCCOCCNc1nc(N2CCN(C(=O)[C@H](CCCCN)n3cc([C@@H](N)CC(C)C)nn3)CC2)nc(N2CCN(C(=O)[C@H](Cc3cc4ccccc4[nH]3)n3cc([C@@H](N)Cc4ccc(O)cc4)nn3)CC2)n1 | 6.4 | 0.3 | 103.4* | -1.4 | 14.0 | 8.1 | 2.5 | 116.2*
CCOC(=O)[C@]12CCC=C1N(Cc1cccc3ccccc13)C(=O)[C@H](CC(=O)NCc1ccc(C)o1)C2 | . | . | . | . | 19.7 | . | . | .
CC(C)n1c(NCc2cc(Cl)ccc2O)nc2ccccc21 | 15.1 | -1.6 | 67.2* | -3.8 | 4.3 | -1.9 | 0.3 | 54.4*
Oc1ccc(C[C@H]2CNCCN2CCCCC2CCCCC2)cc1 | 40.6* | -18.5 | 58.1* | -21.3 | 8.9 | -6.5 | -3.9 | 26.4
CCCCC(=O)Nc1ccc2c3c(cccc13)C(=O)N2CC | -6.7 | -1.6 | 60.5* | 1.2 | 2.7 | 3.9 | 2.5 | 66.2*
CC(C)C[C@H](N)c1cn([C@@H](Cc2cc3ccccc3[nH]2)C(=O)N2CCNCC2)nn1 | -12.1 | -6.8 | 71.9* | -8.7 | 25.4 | 0.1 | 7.4 | 76.6*
CCN1C(=NCCCCO)N[C@@H](c2cccc(C(F)(F)F)c2)C(C(=O)OC)=C1C | 0.6 | -4.4 | 6.2 | -3.4 | -1.0 | -1.9 | . | .
Cc1cc(C)cc(NC(=S)N=Nc2c(O)n(C)c3ccc(S(=O)(=O)N4CCOCC4)cc23)c1 | -0.3 | 5.9 | -40.9 | -21.8 | -0.7 | 1.7 | . | .
C#CCOCCOCCOCCNc1nc(N2CCN(C(=O)[C@H]([C@@H](C)CC)n3cc([C@@H](N)CC(C)C)nn3)CC2)nc(N2CCN(C(=O)[C@H]([C@@H](C)CC)n3cc([C@@H](N)CC(C)C)nn3)CC2)n1 | 9.6 | 0.5 | 66.1* | 9.0 | 19.3 | 8.8 | -0.9 | 55.8*
O=C(NC1CCCCC1)C(c1ccc(C(F)(F)F)cc1)n1c(=O)c(-c2ccccc2)nc2ccccc21 (stereo not drawn) | . | . | . | . | -412.0 | . | . | .
NCCCn1c(C(=O)c2cc(Cl)c(N)c(Cl)c2)c2ccccc2[n+]1[O-] | 5.6 | -4.3 | 97.0* | -12.3 | -43.5 | 0.0 | 1.0 | 99.9*
CCOC(=O)C1(C)CCN1C(=O)c1csnn1 (stereo not drawn) | . | . | . | . | 21.1 | . | . | .
CC1=C(C(=O)N(C)C)CC(CC(=O)NCCN2CCOCC2)C(=O)N1CCCN1CCCC1=O (stereo not drawn) | . | . | . | . | 22.8 | . | . | .
Cc1ccc(NCc2nc3ccccc3n2C)cc1 | 2.7 | 12.3 | 3.9 | 38.7 | -76.5 | 3.5 | . | .
CCc1ccc(C(=O)Nn2c(C)nc3ccccc3c2=O)cc1 | 1.0 | 3.4 | 60.3* | -35.8 | 7.7 | 1.8 | -2.4 | 63.6*
COc1ccc(-c2sc3ccccc3c2-c2ccc(OCCN(C)C)cc2)cc1 | 76.5* | -26.5 | 86.6* | -4.9 | -438.6 | -10.9 | -9.5 | 80.8*
Cc1cccc(C)c1NC(=O)C1(C)CN(S(C)(=O)=O)CC(=O)N1CCc1c[nH]c2ccccc12 (stereo not drawn) | . | . | . | . | 19.0 | . | . | .
CCCCN(C)C(=O)c1ccc(Nc2nc(C(N)COCc3ccccc3)cs2)nc1 (stereo not drawn) | . | . | . | . | -197.0 | . | . | .
N[C@@H](CO)c1cn([C@@H](Cc2cc3ccccc3[nH]2)C(=O)N2CCNCC2)nn1 | 37.2 | -1.9 | 101.0* | 9.7 | -7.2 | -3.4 | -2.2 | 107.1*
COc1ccc(N(C(=O)c2snc(C(N)=O)c2N)C(C(=O)NC2CCCCC2)c2ccc(C)o2)cc1 (stereo not drawn) | 17.5 | -3.8 | 59.7* | -3.3 | -281.2 | 4.3 | 2.6 | 54.8*
SMILES | Apaf-1 inh | SENP8 block-1 | UBC13 inh | SENP6 block | SENP8 block-2 | SENP7 block | Casp3 counter | UBC13 conf
CCC(C)[C@H](N)c1cn([C@@H](Cc2cc3ccccc3[nH]2)C(=O)N2CCNCC2)nn1 (stereo partly drawn) | -11.3 | -19.0 | 93.5* | 1.3 | 2.4 | -12.2 | -5.1 | 81.1*
C#CCOCCOCCOCCNc1nc(N2CCN(C(=O)CCCCCCCCCCNC(=O)[C@H](CCCCN)n3cc(C[C@@H](C)CC)nn3)CC2)nc(N2CCN(C(=O)CCCCCCCCCCNC(=O)[C@H](CCCN=C(N)N)n3cc(C[C@@H](C)CC)nn3)CC2)n1 | 54.9* | -40.1 | 125.0* | -123.6 | 10.2 | -3.5 | -0.7 | 124.6*
Cc1cccc(C(O)c2ncc(-c3ccc(F)cc3)[nH]2)c1C (stereo not drawn) | . | . | . | . | 0.9 | . | . | .
Cc1ccc(N(C(=O)c2snc(C(N)=O)c2N)C(C(=O)NCCC(C)C)c2ccco2)cc1 (stereo not drawn) | 21.0 | -1.3 | 73.7* | 0.3 | -408.5 | -7.9 | -2.3 | 61.8*
COc1ccc(N(C(=O)c2snc(C(N)=O)c2N)C(C(=O)NC2CCCC2)c2ccco2)cc1 (stereo not drawn) | 12.8 | 3.2 | 81.6* | -8.2 | -214.5 | 2.4 | 0.0 | 90.2*
CC(C)CC(C(=O)NC1CCCC1)N(Cc1ccc2c(c1)OCO2)C(=O)c1snc(C(N)=O)c1N (stereo not drawn) | 21.7 | -7.3 | 45.9* | 4.6 | -14.5 | -9.2 | -1.0 | 37.5
COCCCNC1=C(Cl)C(=O)c2ccccc2C1=O | 33.3 | 6.4 | -280.1 | 31.5 | 37.4 | 16.7 | . | .
Cc1ccc(-c2[nH]c3cc(C(=O)NCCCn4ccnc4)ccc3c(=O)c2O)cc1 | 5.9 | 1.0 | 46.5* | 6.1 | -425.2 | -3.4 | -2.1 | 43.3
CC1CC(C)CN(CCCNC(=O)c2cc3c(s2)-c2ccccc2OC3)C1 (stereo not drawn) | 12.7 | -6.8 | 45.0* | -5.7 | -433.8 | -1.6 | -2.2 | 54.7*
